Test results taken from ChEMBL document CHEMBL1138529, “Efficacy, pharmacokinetics, and metabolism of tetrahydroquinoline inhibitors of Plasmodium falciparum protein farnesyltransferase” (Antimicrob Agents Chemother, 2007).

Columns and labels:
Rattus norvegicus = assay: Toxicity in Sprague-Dawley rat at 50 mg/kg, po; format: organism-based; design: dose 50 mg/kg, route oral; conditions: in vivo
Procedure, shortened: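 Female Sprague-Dawley rats, 10-12 weeks, three per group. 50 mg/kg oral gavage in 3% EtOH-7% Tween 80-90% normal saline. Saphenous vein plasma sampled over time, and animals observed for adverse reactions.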

Plasmodium falciparum = assay: Antiplasmodial activity against Plasmodium falciparum by [3H]hypoxanthine uptake; format: functional; conditions: read-out: ED50 (the source's name)
Procedure, shortened: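 Asynchronous P. falciparum (3D7 or K1) in RPMI 1640 with 20% heat-inactivated human A+ plasma, 0.5% parasitemia and 0.5% hematocrit; compound serially diluted, top final 5 μM, 48 h at 37°C under 5% CO2/5% O2/90% N2, then [8-3H]hypoxanthine 0.3 μCi added for 24 h.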

Mus musculus [1] = assay: Toxicity in BALB/c mouse at 50 mg/kg, po; format: organism-based; design: dose 50 mg/kg, route oral; conditions: in vivo
[2] = Permeability from apical to basolateral side in human Caco-2 cells; format: ADME, cell-based; conditions: read-out: permeability
[3] = Inhibition of Plasmodium falciparum protein farnesyltransferase by SPA method
[4] = Permeability from basolateral to apical side in human Caco-2 cells; format: ADME, cell-based; conditions: read-out: permeability
Procedure, shortened: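 Caco-2 clone TC7 grown on laminin-coated porous inserts and used 19-21 days after seeding; integrity checked by TEER and [3H]mannitol flux. Monolayers equilibrated 30 min at 37°C in HBSS/5 mM HEPES pH 7.4. Compound at 50 μM final added to basolateral donor side. Apical receiver sampled at 60 min, 37°C with shaking; LC/MS; Papp calculated from 60-min concentrations.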

Mus musculus [5] = assay: Plasma concentration in BALB/c mouse at 50 mg/kg, po; format: ADME, organism-based; design: dose 50 mg/kg, route oral; conditions: in vivo
Procedure, shortened: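 Female BALB/c mice, 8-10 weeks, three per group. Single 50 mg/kg oral gavage in 3% EtOH-7% Tween 80-90% normal saline. Plasma collected by tail bleed at set times, frozen at −20°C, acetonitrile-extracted with internal standard, quantified by LC/MS.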

SMILES	Activity (Rattus norvegicus)	EC50 (Plasmodium falciparum)	Activity (Mus musculus [1])	Papp A→B [2]	IC50 [3]	Papp B→A [4]	concentration (Mus musculus [5])
Cn1cncc1CN1CC(N(CC2CCN(C(=O)NC(C)(C)C)CC2)S(=O)(=O)c2ccccn2)Cc2cc(C#N)ccc21 (stereo unspecified)	Non-toxic	13 nM	Non-toxic	0.6 ×10⁻⁶ cm/s	0.8 nM		
CC[C@]1(O)C[C@@H]2CN(CCc3c([nH]c4ccccc34)[C@@](C(=O)OC)(c3cc4c(cc3OC)N(C)[C@H]3[C@@](O)(C(=O)OC)[C@H](OC(C)=O)[C@]5(CC)C=CCN6CC[C@]43[C@@H]65)C2)C1 [VINBLASTINE]				0.1 ×10⁻⁶ cm/s		41.9 ×10⁻⁶ cm/s	
Cc1noc(C)c1CN(C1Cc2cc(C#N)ccc2N(Cc2cncn2C)C1)S(=O)(=O)c1ccccn1 (stereo unspecified)			Non-toxic	8 ×10⁻⁶ cm/s		67.1 ×10⁻⁶ cm/s	15 µM
Cn1cncc1CN1CC(N(CC2CCN(C(=O)N3CCCC3)CC2)S(=O)(=O)c2ccccn2)Cc2cc(C#N)ccc21 (stereo unspecified)	Non-toxic	13 nM	Non-toxic	0.6 ×10⁻⁶ cm/s	0.8 nM		
Cn1cncc1CN1CC(N(CC2CCN(C(=O)CNC(=O)OC(C)(C)C)CC2)S(=O)(=O)c2ccccn2)Cc2cc(C#N)ccc21 (stereo unspecified)	Non-toxic	18 nM	Non-toxic	0.5 ×10⁻⁶ cm/s	0.6 nM		
Cn1cncc1CN1CC(N(CC2CCN(C(=O)C3CCCC3)CC2)S(=O)(=O)c2ccccn2)Cc2cc(C#N)ccc21 (stereo unspecified)	Non-toxic	18 nM	Non-toxic	0.5 ×10⁻⁶ cm/s	0.6 nM		
Cn1cncc1CN1CC(N(CC(=O)NC(C)(C)C)S(=O)(=O)c2ccccn2)Cc2cc(C#N)ccc21 (stereo unspecified)		85 nM			1 nM		
CC(C)S(=O)(=O)N1CCC(CN(C2Cc3cc(C#N)ccc3N(Cc3cncn3C)C2)S(=O)(=O)c2ccccn2)CC1 (stereo unspecified)	Non-toxic	62 nM	Non-toxic	0.1 ×10⁻⁶ cm/s	0.5 nM		
CN(C)C(=O)N1CCC(CN(C2Cc3cc(C#N)ccc3N(Cc3cncn3C)C2)S(=O)(=O)c2ccccn2)CC1 (stereo unspecified)	Non-toxic	13 nM	Non-toxic	0.6 ×10⁻⁶ cm/s	0.8 nM		
Cn1cncc1CN1CC(N(CC2CCN(C(=O)c3ccc(Cl)cc3)CC2)S(=O)(=O)c2ccccn2)Cc2cc(C#N)ccc21 (stereo unspecified)	Non-toxic	18 nM	Non-toxic	0.5 ×10⁻⁶ cm/s	0.6 nM		
Cn1cnc(S(=O)(=O)N(CCn2cccc2)C2Cc3cc(C#N)ccc3N(Cc3cncn3C)C2)c1 (stereo unspecified)			Non-toxic	0.3 ×10⁻⁶ cm/s		53 ×10⁻⁶ cm/s	0.8 µM
Cn1cncc1CN1CC(N(CC2CCN(C(=O)c3ccco3)CC2)S(=O)(=O)c2ccccn2)Cc2cc(C#N)ccc21 (stereo unspecified)	Non-toxic	18 nM	Non-toxic	0.5 ×10⁻⁶ cm/s	0.6 nM		
Cn1cncc1CN1CC(N(CC2CCN(S(C)(=O)=O)CC2)S(=O)(=O)c2ccccn2)Cc2cc(C#N)ccc21 (stereo unspecified)	Non-toxic	62 nM	Non-toxic	0.1 ×10⁻⁶ cm/s	0.5 nM		
Cn1cncc1CN1CC(N(CC2CCN(C(=O)CC(C)(C)C)CC2)S(=O)(=O)c2ccccn2)Cc2cc(C#N)ccc21 (stereo unspecified)	Non-toxic	16 nM	Non-toxic	0.5 ×10⁻⁶ cm/s	0.6 nM		
CC(C)NC(=O)N1CCC(CN(C2Cc3cc(C#N)ccc3N(Cc3cncn3C)C2)S(=O)(=O)c2ccccn2)CC1 (stereo unspecified)	Non-toxic	13 nM	Non-toxic	0.6 ×10⁻⁶ cm/s	0.8 nM		
Cn1cnc(S(=O)(=O)N2CCC(CN(C3Cc4cc(C#N)ccc4N(Cc4cncn4C)C3)S(=O)(=O)c3ccccn3)CC2)c1 (stereo unspecified)	Non-toxic	62 nM	Non-toxic	0.1 ×10⁻⁶ cm/s	0.5 nM		
Cn1cncc1CN1CC(N(CC2CCN(C(=O)CC(F)(F)F)CC2)S(=O)(=O)c2ccccn2)Cc2cc(C#N)ccc21 (stereo unspecified)	Non-toxic	18 nM	Non-toxic	0.5 ×10⁻⁶ cm/s	0.6 nM		
Cn1cncc1CN1CC(N(CC(=O)NC(C)(C)C)S(=O)(=O)c2cccnc2)Cc2cc(C#N)ccc21 (stereo unspecified)		2.7 nM			10 nM		
CCCC(=O)N1CCC(CN(C2Cc3cc(C#N)ccc3N(Cc3cncn3C)C2)S(=O)(=O)c2ccccn2)CC1 (stereo unspecified)	Non-toxic	17 nM	Non-toxic	0.5 ×10⁻⁶ cm/s	0.6 nM		
CCNC(=O)N1CCC(CN(C2Cc3cc(C#N)ccc3N(Cc3cncn3C)C2)S(=O)(=O)c2ccccn2)CC1 (stereo unspecified)	Non-toxic	13 nM	Non-toxic	0.6 ×10⁻⁶ cm/s	0.8 nM		

SMILES	Activity (Rattus norvegicus)	EC50 (Plasmodium falciparum)	Activity (Mus musculus [1])	Papp A→B [2]	IC50 [3]	Papp B→A [4]	concentration (Mus musculus [5])
Cn1cncc1CN1CC(N(CC2CCN(S(=O)(=O)c3ccccc3)CC2)S(=O)(=O)c2ccccn2)Cc2cc(C#N)ccc21 (stereo unspecified)	Non-toxic	62 nM	Non-toxic	0.1 ×10⁻⁶ cm/s	0.5 nM		
Cn1cncc1CN1CC(N(CC2CCN(C(=O)C3CC3)CC2)S(=O)(=O)c2ccccn2)Cc2cc(C#N)ccc21 (stereo unspecified)	Non-toxic	18 nM	Non-toxic	0.5 ×10⁻⁶ cm/s	0.6 nM		
CCC(=O)N1CCC(CN(C2Cc3cc(C#N)ccc3N(Cc3cncn3C)C2)S(=O)(=O)c2ccccn2)CC1 (stereo unspecified)	Non-toxic	13 nM	Non-toxic	0.5 ×10⁻⁶ cm/s	0.6 nM		
Cn1cncc1CN1CC(N(CC(=O)NC(C)(C)C)S(=O)(=O)c2ccncc2)Cc2cc(C#N)ccc21 (stereo unspecified)		> 5 nM			> 50 nM		
CC(=O)N1CCC(CN(C2Cc3cc(C#N)ccc3N(Cc3cncn3C)C2)S(=O)(=O)c2ccccn2)CC1 (stereo unspecified)	Non-toxic	12 nM	Non-toxic	0.5 ×10⁻⁶ cm/s	0.6 nM		
Cn1cncc1CN1CC(N(CC2CCN(C(=O)c3cccs3)CC2)S(=O)(=O)c2ccccn2)Cc2cc(C#N)ccc21 (stereo unspecified)	Non-toxic	18 nM	Non-toxic	0.5 ×10⁻⁶ cm/s	0.6 nM		
Cn1cncc1CN1CC(N(CC2CCN(C(=O)C(C)(C)C)CC2)S(=O)(=O)c2ccccn2)Cc2cc(C#N)ccc21 (stereo unspecified)	Non-toxic	15 nM	Non-toxic	0.5 ×10⁻⁶ cm/s	0.6 nM		
Cn1cncc1CN1CC(N(Cc2ccccn2)S(=O)(=O)c2ccccn2)Cc2cc(C#N)ccc21 (stereo unspecified)			Non-toxic	1.6 ×10⁻⁶ cm/s		73.3 ×10⁻⁶ cm/s	5.7 µM
CC(C)C(=O)N1CCC(CN(C2Cc3cc(C#N)ccc3N(Cc3cncn3C)C2)S(=O)(=O)c2ccccn2)CC1 (stereo unspecified)	Non-toxic	14 nM	Non-toxic	0.5 ×10⁻⁶ cm/s	0.6 nM		
CCS(=O)(=O)N1CCC(CN(C2Cc3cc(C#N)ccc3N(Cc3cncn3C)C2)S(=O)(=O)c2ccccn2)CC1 (stereo unspecified)	Non-toxic	62 nM	Non-toxic	0.1 ×10⁻⁶ cm/s	0.5 nM		
Cn1cncc1CN1CC(N(CC2CCN(C(=O)N3CCCCC3)CC2)S(=O)(=O)c2ccccn2)Cc2cc(C#N)ccc21 (stereo unspecified)	Non-toxic	13 nM	Non-toxic	0.6 ×10⁻⁶ cm/s	0.8 nM		
CNC(=C[N+](=O)[O-])NCCSCc1ccc(CN(C)C)o1 [RANITIDINE]				0.3 ×10⁻⁶ cm/s		5.6 ×10⁻⁶ cm/s	
Cn1cncc1CN1CC(N(Cc2ccc(S(C)(=O)=O)cc2)S(=O)(=O)c2ccccn2)Cc2cc(C#N)ccc21 (stereo unspecified)			Non-toxic	0.2 ×10⁻⁶ cm/s		50.1 ×10⁻⁶ cm/s	0.15 µM
C=C(C)C(=O)N1CCC(CN(C2Cc3cc(C#N)ccc3N(Cc3cncn3C)C2)S(=O)(=O)c2ccccn2)CC1 (stereo unspecified)	Non-toxic	18 nM	Non-toxic	0.5 ×10⁻⁶ cm/s	0.6 nM		
Cn1cnc(S(=O)(=O)N(Cc2cccc(-n3cccc3)c2)C2Cc3cc(C#N)ccc3N(Cc3cncn3C)C2)c1 (stereo unspecified)			Non-toxic	0.2 ×10⁻⁶ cm/s		52.1 ×10⁻⁶ cm/s	1.1 µM
Cn1cncc1CN1CC(N(Cc2cccc(-n3cccc3)c2)S(=O)(=O)c2ccccn2)Cc2cc(C#N)ccc21 (stereo unspecified)			Non-toxic	2.3 ×10⁻⁶ cm/s		12.1 ×10⁻⁶ cm/s	9.8 µM
CC(C)NCC(O)COc1cccc2ccccc12 (stereo unspecified) [PROPRANOLOL]				28.9 ×10⁻⁶ cm/s		83.4 ×10⁻⁶ cm/s	
Cn1cncc1CN1CC(N(CC2CCN(C(=O)Nc3ccc(Br)cc3)CC2)S(=O)(=O)c2ccccn2)Cc2cc(C#N)ccc21 (stereo unspecified)	Non-toxic	13 nM	Non-toxic	0.6 ×10⁻⁶ cm/s	0.8 nM		
Cn1cncc1CN1CC(N(CC2CCN(C(=O)c3ccccc3)CC2)S(=O)(=O)c2ccccn2)Cc2cc(C#N)ccc21 (stereo unspecified)	Non-toxic	18 nM	Non-toxic	0.5 ×10⁻⁶ cm/s	0.6 nM		
